Screening data from PubChem BioAssay.
In the library only some 1.5% were active in any assay of this set; here they are far more common.
GSIS activator – GLuc luminescence reporter in INS-1E cells, primary screen for activators of glucose-dependent secretion of insulin; 370,000 compounds, 0.61% hits; INS-1E GLuc reporter insulin secretion, 2-3 h; activation, % at 16.6 µM;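 active means lowest replicate activation of at least 40%, so every replicate reaches that level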;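 further: 0% = median of neutral control wells and 100% = median of IBMX positive control wells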
ERAP1 inh – human ERAP1 aminopeptidase inhibitors, primary screen, biochemical, single point, plate reader; Endoplasmic reticulum aminopeptidase 1 (Homo sapiens), Q9NZ08; recombinant ERAP1, Leu-AMC fluorescence, 60 min; inhibition, % at 10.7 µM; 340,000 compounds, 0.15% hits;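 active means mean replicate inhibition of at least 30%, or all replicates individually reaching that 30% level; inactive means mean below 30% and not every replicate reaching it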;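 further: 0% = neutral control wells and 100% = L-leucinethiol positive control wells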
AF4-AF9 inh – inhibitors of AF4 peptide binding to AF9, primary screen, biochemical, AlphaScreen, biotin-AF4 peptide, FLAG-AF9, single point; 350,000 compounds, 0.47% hits; AID 651704, 2012; inhibition, % at 10 µM; Protein AF-9 (Homo sapiens), P42568;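 active means every replicate reaching a set inhibition limit, whatever the replicate mean, cut at about 25% in these data; inconclusive means mean inhibition reaches that limit but some replicates miss it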;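 further: 0% = plate neutral control median and 100% = total signal loss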
S100A4 MyoIIA – inhibitors of S100A4-myosin IIA peptide binding, primary screen, biochemical, fluorescence polarization, TAMRA-MyoIIA peptide; 360,000 compounds, 0.14% hits; inhibition, % at 10.7 µM; AID 652163, 2013; Protein S100-A4 (Homo sapiens), P26447;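 active means mean inhibition of at least 70% across replicates, with every replicate also reaching that level; inconclusive means mean inhibition reaches 70% but some replicates fall short; inactive means mean inhibition below 70%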
Target sequence (P26447 whole entry, looked up): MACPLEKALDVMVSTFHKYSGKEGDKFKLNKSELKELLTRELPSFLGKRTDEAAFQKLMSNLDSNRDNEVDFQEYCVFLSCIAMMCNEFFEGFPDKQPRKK
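incubation = readout 5 min after mixing, signal stable up to 60 min | system = S100A4 monomer protein | buffer or medium = HEPES pH 7.2 with CaCl2, KCl, NaCl, DTT, Triton | benchmarks = neutral control DMSO, positive control TFP | also added = fluorescent myosin IIA peptide, 5 nM | compound dosing = one concentration per compound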
RAD52 anneal inh – RAD52 DNA annealing inhibitors, primary screen, biochemical, FRET, single point, set 2 | DNA repair protein RAD52 homolog (Homo sapiens), P43351 | recombinant RAD52 DNA annealing, FRET fluorescence | inhibition, % at 18.7 µM | 360,000 compounds, 0.46% hits | AID 651710, 2012;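 active means every replicate showing at least 50% inhibition; inconclusive means mean inhibition at least 50% but not in every replicate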
Target sequence (P43351 whole entry, looked up): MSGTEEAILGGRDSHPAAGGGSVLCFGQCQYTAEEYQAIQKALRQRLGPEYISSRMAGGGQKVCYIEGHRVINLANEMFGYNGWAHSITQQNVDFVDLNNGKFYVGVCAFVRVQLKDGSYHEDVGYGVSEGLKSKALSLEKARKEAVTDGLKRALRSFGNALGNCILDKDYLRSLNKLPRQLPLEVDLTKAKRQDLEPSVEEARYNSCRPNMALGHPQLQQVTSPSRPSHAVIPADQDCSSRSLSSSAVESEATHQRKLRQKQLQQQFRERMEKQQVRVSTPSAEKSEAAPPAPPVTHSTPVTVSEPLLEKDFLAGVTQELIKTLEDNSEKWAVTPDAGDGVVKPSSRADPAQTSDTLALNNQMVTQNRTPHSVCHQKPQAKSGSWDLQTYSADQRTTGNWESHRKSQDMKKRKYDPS
AlphaScreen intf – AlphaScreen signal interference counter-screen, dose response, artefact control, biochemical, cherry-picked samples, luminescence. shares compounds with AF4-AF9 inh. AC50, µM (top dose mostly 12 µM), inactives show top-dose activity change, negative = inhibition. 530 compounds, 45% hits; cut-off not given, nearly all actives have AC50 up to about 14 µM
* = called active by the depositor; ? = inconclusive; . = no result given.

SMILES	GSIS activator	ERAP1 inh	AF4-AF9 inh	S100A4 MyoIIA	RAD52 anneal inh	AlphaScreen intf
COc1ccc2c3c(n(C)c2c1)[C@@H](CO)N(Cc1ccc(F)cc1)CC31CCN(CC2CC2)CC1	-14	-4	?	7	1	.
O=S(=O)(c1ccc(Cl)cc1)N1CCN(Cc2ccc(O)c3ncccc23)CC1	-10	-1	75*	-4	-6	-33%
CCCCCc1cc(=O)oc2c(C(CCN3CCCC3)c3ccc(N(C)C)cc3)c(OC)cc(OC)c12 (stereo not given)	2	0	57*	-6	49	7µM*
CN(C)C(=O)[C@@H]1[C@@H](CO)[C@@H]2Cn3c(ccc(-c4ccccc4F)c3=O)[C@H]1N2C(=O)c1ccccc1	10	3	0	-2	-3	.
CC1=C/C(=C(\c2cc(C)c(O)c(Br)c2)c2ccccc2S(=O)(=O)O)C=C(Br)C1=O	-24	21	52*	-2	-3	8.9µM*
CCCC(=O)NC(c1ccc(N(C)C)cc1)c1ccc2cccnc2c1O (stereo not given)	.	-3	50*	2	-16	1.5µM*
COc1ccccc1NC(c1cccnc1)c1ccc2cccnc2c1O (stereo not given)	.	1	48*	-3	-6	-25%
COC(=O)[C@]1(Cc2ccccc2)N=C(c2ccc(OCCCO)cc2)O[C@@H]1c1ccccc1N=[N+]=[N-]	.	1	12	-8	27	.
Cc1ccnc(NC(c2ccsc2)c2ccc3ccc(C)nc3c2O)c1 (stereo not given)	-19	-6	55*	1	-15	-13%
Cc1ccc2ccc(C(Nc3cccc(C(F)(F)F)c3)c3cccnc3)c(O)c2n1 (stereo not given)	10	3	33*	2	-7	-17%
CCC[C@@H](CN1CCC[C@H]1CN1C(N)=NC[C@@H]1Cc1ccccc1)N1C[C@@H](Cc2ccccc2)N(CCc2ccc(Cl)c(Cl)c2)C1=N	-9	3	30*	0	56*	-9%
CCc1nc2ccc(C(=O)NC3CCN(Cc4ccccc4)CC3)cn2c1N(C)Cc1ccc(N(C)C)cc1	-3	-2	52*	-6	-8	8.5µM*
CC1(C)C[C@@H]2C[C@@](C)(CN2C(=O)c2ccccc2)C1	.	.	0	1	6	.
COc1ccc(NC2=C(NCCO)C(=O)c3ccccc3C2=O)cc1	-6	-1	56*	6	1	14µM*
Cn1nnnc1Sc1ncnc2scc(-c3ccc(Br)cc3)c12	22	1	2	10	-5	.
O=C1N[C@@H](Cc2ccccc2)COCc2cn(nn2)CC[C@@H]1Cc1ccc(Cl)cc1	5	.	.	.	.	.
CCOC(=O)c1cnc2c([N+](=O)[O-])cnn2c1C	9	4	-14	1	-7	.
C=CCNc1nc(Nc2ccc(OC)cc2)nc(OC)n1	9	.	.	.	.	.
Cc1csc(Nc2ccccc2)[n+]1-c1ccccc1	-3	-1	28*	1	-2	-35%
CC(C)C[C@@H](C(=O)NC1CCN(Cc2ccccc2)CC1)N1C(=O)N2CCc3c([nH]c4ccccc34)[C@@]2(C)C1=O	-32	-2	37*	-1	-8	-2%
COc1ccc(C(=O)NNC(=O)c2ccccn2)cc1	13	0	-2	-3	-14	.
COc1ccc2[nH]c(=O)c(CN(CCc3ccccc3)C(C)=O)cc2c1	-22	.	.	.	.	.
O=[N+]([O-])c1ccc2nc(NCCCO)nc(-c3ccccc3)c2c1	22	.	.	.	.	.
COc1ccc(NC2=C(NC(C)=O)C(=O)c3ccccc3C2=O)cc1	.	0	10	-6	-1	.
CN=c1scc(-c2ccccc2F)n1/N=C(\C)c1cccnc1	-6	1	37*	-3	-13	-31%
SMILES	GSIS activator	ERAP1 inh	AF4-AF9 inh	S100A4 MyoIIA	RAD52 anneal inh	AlphaScreen intf
CCO[C@@H]1OC(C(=O)N2CCN(C)CC2)=C[C@H](c2ccccc2)[C@H]1CCCO	.	1	-1	12	16	.
COc1cccc(NC2=C(NCCO)C(=O)c3ccccc3C2=O)c1	1	1	38*	0	-7	14µM*
CCC(=O)N1[C@@H]2c3ccc(-c4ccccc4F)c(=O)n3C[C@H]1[C@H](CO)[C@H]2C(=O)NC1CCC1	8	4	-14	0	5	.
CN(C)c1ccc(/C=C2/C[N+](C)(C)C/C(=C/c3ccc(N(C)C)cc3)C2=O)cc1	4	11	56*	-77	-125	5.8µM*
CC(=O)NC(CC(=O)NNC(=O)C(C)Oc1ccccc1F)c1ccccc1 (stereo not given)	10	4	5	-18	0	.
Cc1ccccc1-c1ccc([C@@H]2[C@H]3CN(C(=O)c4cccnc4)CC(=O)N3[C@H]2CO)cc1	2	.	.	.	.	.
C[C@H](CO)N1C[C@H](C)[C@H](CN(C)C(=O)Nc2ccc(F)cc2)Oc2cc(-c3ccc(F)cc3)ccc2S1(=O)=O	-21	.	.	.	.	.
CCN(CC)CCNc1cccc2sc3ccccc3c(=O)c12	.	2	29*	-2	35	2.2µM*
C[C@H](CO)N1C[C@H](C)[C@H](CN(C)Cc2ccccc2)Oc2ccc(N(C)C)cc2C1=O	5	0	-1	0	5	.
Cc1cc(C)n(-c2nc(NCCCN(C)C)c3c4c(sc3n2)COC(C)(C)C4)n1	22	-3	.	1	-2	.
CCCC(=O)N1CCC2(CC1)CN(C(=O)Nc1ccc(F)cc1)[C@H](CO)c1c2c2ccc(OC)cc2n1C	-38	.	-5	.	.	.
C(=C\c1ccc2ccccc2n1)/c1ccccc1	-5	-2	?	-10	6	-22%
Cc1ccsc1/C=N/N1CCN(Cc2ccccc2)CC1	2	-3	27*	3	2	-17%
Cc1cccc(NC2=C(NCCO)C(=O)c3ccccc3C2=O)c1	70	0	49*	3	-7	-26%
CC(C)NC(=O)N(C)C[C@H]1Oc2c(cccc2N(C)C)C(=O)N(C)C[C@@H]1C	18	.	.	.	.	.
CN1[C@@H]2Cn3c(ccc(C4=CCCCC4)c3=O)[C@H]1[C@@H](C(=O)N1CCCCC1)[C@@H]2CO	16	0	0	13	-7	.
